Data taken from ChEMBL document CHEMBL4765388, “Fluoropyrimidin-2,4-dihydroxy-5-isopropylbenzamides as antitumor agents against CRC and NSCLC cancer cells” (Eur J Med Chem, 2020).
The source made the active and inactive calls. The calls are words filed in the database; no cut-off is given here.

Tests used:
[1] = target: Heat shock protein HSP 90-alpha (Homo sapiens, UniProt P07900); test: Inhibition of recombinant human full-length C-terminal Hsi-tagged HSP90alpha (1 to 732 residues) expressed in Escherichia coli measured after 2 to 3 hrs by FITC-labeled geldanamycin probe based fluorescence polarization assay
HCT-116 [2] = test: Antiproliferative activity against human HCT-116 cells measured after 48 hrs by SRB assay; type: functional
In short: (§1)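 Cells seeded and cultured overnight, then exposed to a gradient of compound concentrations for 48 h in medium with 5% FBS. A time-zero plate was fixed with 10% TCA at drug addition. After treatment, cells were fixed with 10% TCA and stained with 0.4% SRB in 1% acetic acid. Bound dye was dissolved in 10 mM trizma base, absorbance read at 515 nm, and GI50 derived. Each experiment was run at least three times.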

A549 [3] = test: Antiproliferative activity against human A549 cells measured after 48 hrs by SRB assay; type: functional
In short: as §1, with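 “acid.” for “acid. Bound dye was dissolved in 10 mM trizma base, absorbance read at 515 nm, and GI50 derived.”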

NCI-H460 = test: Antiproliferative activity against human NCI-H460 cells measured after 48 hrs by SRB assay; type: functional; in short: as §1
NCI-H1975 [4] = test: Antiproliferative activity against human NCI-H1975 cells measured after 48 hrs by SRB assay; type: functional; in short: as §1
HCT-116 [5] = test: Potency index, ratio of BIIB021 IC50 to test compound IC50 for human HCT-116 cells; type: functional
A549 [6] = test: Cell cycle arrest in human A549 cells assessed as accumulation at sub-G1 phase at 0.15 to 2.5 uM measured after 48 hrs by propidium iodide staining based flow cytometry; type: functional; conditions: dose 0.15-2.5 µM
In short: (§2)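 Cells in RPMI 1640 with 10% FBS, 37 °C, 5% CO2; 2.5×10^5/well, treated with DMSO or compound. Washed in PBS, fixed overnight in ice-cold 70% EtOH at -20 °C, stained in PBS with propidium iodide 80 µg/ml, Triton X-100 0.1% and RNase A 100 µg/ml. DNA content measured by FACScan; sub-G1 fraction quantified; means ± S.D., ≥3 independent experiments.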

HCT-116 [7] = test: Inhibition of colony formation in human HCT-116 cells at 0.009 to 0.018 uM measured after 24 hrs by crystal violet staining based assay; type: functional, cell-based; conditions: dose 0.009-0.018 µM
In short: (§3)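 Cells at 5×10^3/well, exposed to DMSO or compound for 24 h. Drug was washed out, and cells were trypsinized, replated and grown for 10 days. Colonies were fixed and stained with crystal violet (0.5% in 70% EtOH) and counted as % of control. Repeated at least twice.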

A549 [8] = test: Inhibition of colony formation in human A549 cells at 0.009 to 0.018 uM measured after 24 hrs by crystal violet staining based assay; type: functional, cell-based; conditions: dose 0.009-0.018 µM; in short: as §3
NCI-H1975 [9] = test: Inhibition of colony formation in human NCI-H1975 cells at 0.009 to 0.018 uM measured after 24 hrs by crystal violet staining based assay; type: functional, cell-based; conditions: dose 0.009-0.018 µM; in short: as §3
A549 [10] = test: Inhibition of HSP90 in human A549 cells assessed as upregulation of HSP70 expression at 0.075 to 1.25 uM after 24 hrs by Western blot analysis; type: cell-based; conditions: dose 0.075-1.25 µM
NCI-H1975 [11] = test: Inhibition of HSP90 in human NCI-H1975 cells assessed as upregulation of HSP70 expression at 0.075 to 1.25 uM after 24 hrs by Western blot analysis; type: cell-based; conditions: dose 0.075-1.25 µM
A549 [12] = test: Inhibition of HSP90 in human A549 cells assessed as down regulation of AKT expression at 0.075 to 1.25 uM after 24 hrs by Western blot analysis; type: cell-based; conditions: dose 0.075-1.25 µM
NCI-H1975 [13] = test: Inhibition of HSP90 in human NCI-H1975 cells assessed as down regulation of AKT expression at 0.075 to 1.25 uM after 24 hrs by Western blot analysis; type: cell-based; conditions: dose 0.075-1.25 µM
A549 [14] = test: Inhibition of HSP90 in human A549 cells assessed as down regulation of EGFR expression at 0.075 to 1.25 uM after 24 hrs by Western blot analysis; type: cell-based; conditions: dose 0.075-1.25 µM
NCI-H1975 [15] = test: Inhibition of HSP90 in human NCI-H1975 cells assessed as down regulation of EGFR expression at 0.075 to 1.25 uM after 24 hrs by Western blot analysis; type: cell-based; conditions: dose 0.075-1.25 µM
NCI-H1975 [16] = test: Cell cycle arrest in human NCI-H1975 cells assessed as accumulation at sub-G1 phase at 0.075 to 1.25 uM measured after 48 hrs by propidium iodide staining based flow cytometry; type: functional; conditions: dose 0.075-1.25 µM; in short: as §2
A549 [17] = test: Induction of apoptosis in human A549 cells assessed as increase in cleaved caspase 3 expression after 48 hrs by Western blot analysis; type: functional, cell-based
In short: (§4)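 Cells grown in RPMI 1640 with 10% FBS were left to attach overnight, then exposed to compound at stated concentrations for 48 h. Lysates were immunoblotted for cleaved PARP, γH2AX and cleaved caspase-3, -8 and -9. Each experiment was done at least three times.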

A549 [18] = test: Induction of apoptosis in human A549 cells assessed as increase in cleaved caspase 8 expression after 48 hrs by Western blot analysis; type: functional, cell-based; in short: as §4
A549 [19] = test: Induction of apoptosis in human A549 cells assessed as increase in cleaved caspase 9 expression after 48 hrs by Western blot analysis; type: functional, cell-based; in short: as §4
A549 [20] = test: Induction of apoptosis in human A549 cells assessed as increase in cleaved PARP expression after 48 hrs by Western blot analysis; type: functional, cell-based; in short: as §4
A549 [21] = test: Induction of apoptosis in human A549 cells assessed as increase in activated gamma H2AX expression after 48 hrs by Western blot analysis; type: functional, cell-based; in short: as §4
NCI-H1975 [22] = test: Induction of apoptosis in human NCI-H1975 cells assessed as increase in cleaved caspase 3 expression after 48 hrs by Western blot analysis; type: functional, cell-based; in short: as §4
NCI-H1975 [23] = test: Induction of apoptosis in human NCI-H1975 cells assessed as increase in cleaved caspase 8 expression after 48 hrs by Western blot analysis; type: functional, cell-based; in short: as §4
NCI-H1975 [24] = test: Induction of apoptosis in human NCI-H1975 cells assessed as increase in cleaved caspase 9 expression after 48 hrs by Western blot analysis; type: functional, cell-based; in short: as §4
NCI-H1975 [25] = test: Induction of apoptosis in human NCI-H1975 cells assessed as increase in cleaved PARP expression after 48 hrs by Western blot analysis; type: functional, cell-based; in short: as §4
NCI-H1975 [26] = test: Induction of apoptosis in human NCI-H1975 cells assessed as increase in activated gamma H2AX expression after 48 hrs by Western blot analysis; type: functional, cell-based; in short: as §4

Structure (SMILES): CC(C)c1cc(C(=O)N(Cc2ccc(Cl)cc2)c2ccc(Cn3c(=O)c(F)cn(C4CCCO4)c3=O)cc2)c(O)cc1O (stereo not drawn)
- IC50 [1]: 54.7 nM
- GI50 (HCT-116 [2]): 700 nM
- GI50 (A549 [3]): 560 nM
- GI50 (NCI-H460): 460 nM
- GI50 (NCI-H1975 [4]): 160 nM

Structure (SMILES): CC(C)c1cc(C(=O)N(Cc2ccccc2)c2ccc(Cn3c(=O)c(F)cn(C4CCCO4)c3=O)cc2)c(O)cc1O (stereo not drawn)
- IC50 [1]: 45.3 nM
- GI50 (HCT-116 [2]): 780 nM
- GI50 (A549 [3]): 800 nM
- GI50 (NCI-H460): 400 nM
- GI50 (NCI-H1975 [4]): 160 nM

Structure (SMILES): CCN(C(=O)c1cc(C(C)C)c(O)cc1O)c1ccc(Cn2c(=O)[nH]cc(F)c2=O)cc1
- IC50 [1]: 44.9 nM
- GI50 (HCT-116 [2]): 30 nM
- GI50 (A549 [3]): 40 nM
- GI50 (NCI-H460): 30 nM
- GI50 (NCI-H1975 [4]): 30 nM

Structure (SMILES): O=c1[nH]cc(F)c(=O)[nH]1 [FLUOROURACIL]
- GI50 (HCT-116 [2]): > 10000 nM
- GI50 (A549 [3]): 19800 nM

Structure (SMILES): CCNC(=O)c1noc(-c2cc(C(C)C)c(O)cc2O)c1-c1ccc(CN2CCOCC2)cc1 [LUMINESPIB]
- GI50 (A549 [3]): 10 nM
- GI50 (NCI-H460): 30 nM
- GI50 (NCI-H1975 [4]): 20 nM

Structure (SMILES): COc1ccc(CN(C(=O)c2cc(C(C)C)c(O)cc2O)c2ccc(Cn3c(=O)c(F)cn(C4CCCO4)c3=O)cc2)cc1 (stereo not drawn)
- IC50 [1]: 58.8 nM
- GI50 (HCT-116 [2]): 720 nM
- GI50 (A549 [3]): 920 nM
- GI50 (NCI-H460): 390 nM
- GI50 (NCI-H1975 [4]): 230 nM

Structure (SMILES): CC(C)c1cc(-c2n[nH]c(=O)n2-c2ccc3c(ccn3C)c2)c(O)cc1O [GANETESPIB]
- GI50 (HCT-116 [2]): 150 nM

Structure (SMILES): CCN(C(=O)c1cc(C(C)C)c(O)cc1O)c1ccc(Cn2c(=O)c(F)cn(C3CCCO3)c2=O)cc1 (stereo not drawn)
- IC50 [1]: 27.8 nM
- GI50 (HCT-116 [2]): 10 nM
- Ratio IC50 (HCT-116 [5]): 15
- Activity (A549 [6]): Active
- GI50 (A549 [3]): 70 nM
- GI50 (NCI-H460): 60 nM
- GI50 (NCI-H1975 [4]): 40 nM
- inhibition (HCT-116 [7]): Active
- inhibition (A549 [8]): Active
- inhibition (NCI-H1975 [9]): Active
- inhibition (A549 [10]): Active
- inhibition (NCI-H1975 [11]): Active
- inhibition (A549 [12]): Active
- inhibition (NCI-H1975 [13]): Active
- inhibition (A549 [14]): Active
- inhibition (NCI-H1975 [15]): Active
- Activity (NCI-H1975 [16]): Active
- Activity (A549 [17]): Dose-dependent effect
- Activity (A549 [18]): Dose-dependent effect
- Activity (A549 [19]): Dose-dependent effect
- Activity (A549 [20]): Dose-dependent effect
- Activity (A549 [21]): Dose-dependent effect
- Activity (NCI-H1975 [22]): Dose-dependent effect
- Activity (NCI-H1975 [23]): Dose-dependent effect
- Activity (NCI-H1975 [24]): Dose-dependent effect
- Activity (NCI-H1975 [25]): Dose-dependent effect
- Activity (NCI-H1975 [26]): Dose-dependent effect
